Measured values from different studies.
Lines come from different studies, so protocols differ.
MAL12: Alpha-glucosidase MAL12 (MAL12, Saccharomyces cerevisiae S288c, UniProt P53341)
MAP3K7: Mitogen-activated protein kinase kinase kinase 7 (MAP3K7, Homo sapiens, UniProt O43318)
ADRA1A: Alpha-1A adrenergic receptor (ADRA1A, Homo sapiens, UniProt P35348)

| Compound | target | test | setting | endpoint | value |
| --- | --- | --- | --- | --- | --- |
| CCCCCCCCCCCCCC(=O)OCC(C)(C)CC1=C(O)C(=O)c2ccccc2C1=O | MAL12 | enzyme activity, inhibitor | 50 µM | inhibition | > 70% |
| C#Cc1cnc(Nc2ccc(CO)cc2)nc1Nc1ccccc1C(=O)NC | MAP3K7 | enzyme activity, inhibitor | 1 µM | remaining activity | 76.9% |
| COc1cc2c3c(c1OC)-c1c(OC)ccc(O)c1CC3N(C)CC2 (stereo not drawn) | ADRA1A | ligand displacement, radioligand | 10 µM | inhibition | 9% |
| O=c1cc(-c2ccccc2)oc2cc(O)cc(O)c12 | MAL12 | enzyme activity, inhibitor, absorbance | 50 µM | inhibition | 31.2% |
| CCCCC(=O)Nc1ccc(-c2ccc3ncn(CCC)c(=O)c3c2)cn1 | Wee1-like protein kinase 2 (WEE2, Homo sapiens, UniProt P0C1S8) | binding, competition with immobilised ligand | 0.5 µM | remaining binding | 100% |
| COc1cc(O)c2c(c1)O[C@H](c1ccccc1)CC2=O | MAL12 | enzyme activity, inhibitor, absorbance | 50 µM | inhibition | 15.1% |
| COc1cc2c3c(c1OC)-c1c(OC)ccc(-c4ccc(C#N)cc4)c1CC3N(C)CC2 (stereo not drawn) | ADRA1A | ligand displacement, radioligand | 10 µM | inhibition | 83% |
| C1=C/COCc2cc(ccc2OCCN2CCCC2)Nc2nccc(n2)-c2cccc(c2)COC/1 | Tyrosine-protein kinase Lyn (LYN, Homo sapiens, UniProt P07948) | binding | 0.1 µM | remaining binding | 88% |
| O=C1C[C@@H](c2ccc(O)cc2)Oc2c(Br)c(O)c(Br)c(O)c21 | MAL12 | enzyme activity, inhibitor, absorbance | 50 µM | inhibition | 80.5% |
| C#Cc1cnc(Nc2ccc(CO)nc2)nc1Nc1ccccc1S(C)(=O)=NC#N (stereo not drawn) | MAP3K7 | enzyme activity, inhibitor | 1 µM | remaining activity | 50.4% |
| O=c1cc(-c2ccc(O)c(O)c2)oc2cc(O)cc(O)c12 | MAL12 | enzyme activity, inhibitor, absorbance | 50 µM | inhibition | 34.4% |
| CNC(=O)c1ccccc1Nc1nc(Nc2ccc(CO)cc2)ncc1Cl | MAP3K7 | enzyme activity, inhibitor | 1 µM | remaining activity | 42.9% |
